The source of these data is ChEMBL document CHEMBL1141414, “Inhibitors of bacterial cystathionine beta-lyase: leads for new antimicrobial agents and probes of enzyme structure and function” (J Med Chem, 2007).

Molecules are shown by their SMILES. ≈ marks a conversion by molar mass, not a printed value.

For orientation: MIC means the least concentration at which growth counts as inhibited. Usually IC50 stands for the point on the concentration scale where inhibition reaches its midpoint.

Experiment [1] relates to Escherichia coli. Kind of experiment: Antibacterial activity against Escherichia coli ATCC 25922 in absence of methionine. Type of experiment: functional.
The test system of experiment [2] is Escherichia coli. The experiment is described as follows: Antibacterial activity against Escherichia coli ATCC 25922 in presence of methionine. Type of experiment: functional.
Experiment [3] addresses T1, Cystathionine beta-lyase MetC (Escherichia coli K-12, UniProt P06721).
T1 sequence (P06721 whole entry): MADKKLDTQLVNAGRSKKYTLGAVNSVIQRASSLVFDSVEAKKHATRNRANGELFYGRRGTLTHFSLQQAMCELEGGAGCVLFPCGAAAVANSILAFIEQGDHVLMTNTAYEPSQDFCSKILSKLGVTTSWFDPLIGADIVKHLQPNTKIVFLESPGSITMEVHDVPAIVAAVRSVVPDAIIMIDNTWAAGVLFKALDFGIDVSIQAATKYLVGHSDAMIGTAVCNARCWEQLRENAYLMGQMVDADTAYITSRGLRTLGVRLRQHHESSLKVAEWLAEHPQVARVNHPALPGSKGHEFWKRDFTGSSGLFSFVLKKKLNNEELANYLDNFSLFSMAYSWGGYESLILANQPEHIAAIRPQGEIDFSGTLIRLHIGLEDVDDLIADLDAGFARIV
Kind of experiment: Inhibition of Escherichia coli CBL. The procedure, abridged: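 Purified E. coli CBL (24 nM) in 50 mM TAPS pH 8.5 with 1 mM DTNB, preincubated 10 min at room temperature with inhibitor in DMSO (5% final). Reaction started with 100 µM cystathionine; homocysteine formation followed at 412 nm for 4 min, rate taken from 30-200 s slope. IC50 fitted as a four-parameter logistic from 12 concentrations, triplicate.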

The subject of experiment [4] is Candida albicans. The experiment is described as follows: Antifungal activity against Candida albicans ATCC 90028. The class given is functional.

Turning to `NNC(=O)CNC(=O)c1ccc([N+](=O)[O-])cc1`, the MIC in experiment [1] was 32 µg/mL (≈ 134 µM); in experiment [2], 64 µg/mL; in experiment [4], > 128 µg/mL. This compound returned an IC50 in experiment [3] of 25 µM.

For `NNC(=O)CNC(=O)c1ccccc1C(F)(F)F`, the MIC in experiment [1], in experiment [2] and in experiment [4] was > 128 µg/mL each time. This compound displayed an IC50 in experiment [3] of 0.079 µM.

For the compound `NNC(=O)CNC(=O)c1cccc(C(F)(F)F)c1`, the MIC in experiment [1], in experiment [2] and in experiment [4] was > 128 µg/mL in each case. In experiment [3], this compound returned an IC50 of 37 µM.

Take `NNC(=O)CNC(=O)c1cc([N+](=O)[O-])cc([N+](=O)[O-])c1`: the MIC in experiment [1] is 128 µg/mL (≈ 452 µM); in experiment [2], 128 µg/mL; in experiment [4], > 128 µg/mL. The IC50 in experiment [3] was determined as 5.9 µM.

With `NNS(=O)(=O)c1cccc2c(N)cccc12`, in experiment [3], the 50% inhibitory concentration (IC50) came to 6 µM.

`NNC(=O)CNC(=O)Cc1cccc2ccccc12` returned an IC50 in experiment [3] of 500 µM.

For the compound `Cc1ccccc1NC(=O)C(C(F)(F)F)C(F)(F)F`, the MIC in experiment [1] was 32 µg/mL (≈ 112 µM); in experiment [2], 64 µg/mL; in experiment [4], 16 µg/mL (≈ 56.1 µM). The same compound yielded a concentration for half-maximal inhibition (IC50) in experiment [3] of 0.28 µM.

`NNS(=O)(=O)c1ccc(Cl)s1` displayed an IC50 in experiment [3] of 6.9 µM.

For the compound `NNS(=O)(=O)c1ccc(-c2ccccn2)s1`, the minimum inhibitory concentration (MIC) in experiment [1] was 32 µg/mL (≈ 125 µM); in experiment [2], 32 µg/mL; in experiment [4], > 128 µg/mL. The IC50 in experiment [3] was found to be 3.4 µM.

In the case of `NNS(=O)(=O)c1ccc(Cl)c(Cl)c1`, in experiment [3], the concentration for half-maximal inhibition (IC50) came out at 1.8 µM.

On to `Cc1ccc(S(=O)(=O)NN)cc1`, for which the MIC was determined as 32 µg/mL (≈ 172 µM) in experiment [1], 64 µg/mL in experiment [2] and 128 µg/mL (≈ 687 µM) in experiment [4]. In experiment [3], this compound had an IC50 of 2.2 µM.

Take `N#CC(C#N)=C1c2cc(S(=O)(=O)Oc3ccccc3)cc([N+](=O)[O-])c2-c2c1cc(S(=O)(=O)Oc1ccccc1)cc2[N+](=O)[O-]`: the IC50 in experiment [3] worked out at 9 µM.

In the case of `NNC(=O)CNC(=O)c1cc(N)cc(N)c1`, the results for the MIC in experiment [1], in experiment [2] and in experiment [4] were 128 µg/mL (≈ 573 µM), 128 µg/mL and > 128 µg/mL, respectively. The compound also yielded an IC50 in experiment [3] of 82 µM.

With `COc1c(F)c(F)cc(C(=O)NCC(=O)NN)c1F`, the MIC in experiment [1], in experiment [2] and in experiment [4] was > 128 µg/mL in each case. For the same compound, 0.65 µM corresponded to half-maximal inhibition in experiment [3] (IC50).

As to `O=C(OCc1ccccc1Br)c1cc([N+](=O)[O-])cc2c1-c1ccc([N+](=O)[O-])cc1/C2=N/O`, the MIC in experiment [1] is 64 µg/mL (≈ 128 µM); in experiment [2], 64 µg/mL; in experiment [4] it was > 128 µg/mL. In experiment [3], the IC50 stood at 0.53 µM.

Turning to `NNC(=O)CNC(=O)c1cc2ccccc2cc1N`, the minimum inhibitory concentration (MIC) in experiment [1], in experiment [2] and in experiment [4] was > 128 µg/mL each time. In experiment [3], inhibition was half-maximal at 560 µM (IC50).

In the case of `COc1cccc(OC)c1C(=O)NCC(=O)NN`, the MIC in experiment [1], in experiment [2] and in experiment [4] was > 128 µg/mL in each case. In experiment [3], this compound returned an IC50 of 60 µM.

Take `O=C(CSc1nccc(-c2cccs2)n1)c1cc(-c2ccc(Cl)c(Cl)c2)no1`: the MIC in experiment [1], in experiment [2] and in experiment [4] was > 128 µg/mL in each case. Besides, in experiment [3], the IC50 turned out to be 2.7 µM.

Turning to `Cc1ccc2nc(-c3ccc(NC(=O)c4ccc(Cl)cc4)cc3)sc2c1`, the MIC in experiment [1], in experiment [2] and in experiment [4] was > 128 µg/mL each time. In experiment [3], this compound gave an IC50 of 200 µM.

As to `NNC(=O)CNC(=O)c1ccc(C(F)(F)F)cc1`, the MIC in experiment [1] was 128 µg/mL (≈ 490 µM); in experiment [2] it was 128 µg/mL; in experiment [4], > 128 µg/mL. Also, inhibition in experiment [3] was half-maximal at 15 µM (IC50).

For the compound `CC(=O)NCc1ccc(S(=O)(=O)NN)cc1`, the MIC in experiment [1] was 64 µg/mL (≈ 263 µM); in experiment [2] it was 64 µg/mL; in experiment [4], > 128 µg/mL. This compound returned an IC50 in experiment [3] of 34 µM.

Regarding `Cc1ccc2nc(-c3ccc(NC(=O)Nc4ccc(Cl)cc4)cc3)sc2c1`, the minimal inhibitory concentration (MIC) in experiment [1], in experiment [2] and in experiment [4] was > 128 µg/mL in each case. In addition, half-maximal inhibition in experiment [3] (IC50) was put at 16 µM.

In the case of `NNC(=O)CNC(=O)c1ccccc1[N+](=O)[O-]`, the MIC in experiment [1] is 16 µg/mL (≈ 67.2 µM); in experiment [2] it was 16 µg/mL; in experiment [4] it was 128 µg/mL (≈ 537 µM). For the same compound, the 50% inhibitory concentration (IC50) in experiment [3] worked out at 4.5 µM.
